Target: Sigma non-opioid intracellular receptor 1 (Homo sapiens, UniProt Q99720)
Assay: Displacement of [3H]-(+)-pentazocine from sigma1 receptor (unknown origin) expressed in HEK293 cell membranes after 120 mins by microbeta scintillation counting method
Summary of the method: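 Radioligand binding run by an external screening program; sigma-1 tracer [3H]-pentazocine, sigma-2 tracer [3H]-DTG. Each compound first tested at a single 10 μM concentration. Those giving >50% inhibition were then titrated over a dose range to derive pKi.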

Sequence of Sigma non-opioid intracellular receptor 1 (Q99720 whole entry): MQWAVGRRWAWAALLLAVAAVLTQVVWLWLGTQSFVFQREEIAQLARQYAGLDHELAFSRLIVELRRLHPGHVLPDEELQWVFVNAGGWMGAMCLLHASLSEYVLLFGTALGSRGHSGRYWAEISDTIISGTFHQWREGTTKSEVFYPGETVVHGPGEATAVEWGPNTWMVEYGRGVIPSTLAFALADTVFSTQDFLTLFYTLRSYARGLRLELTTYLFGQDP

Ki: 16 nM
SMILES: O=C(c1c2c(nn1-c1ccc(F)cc1)CCC(NCc1ccc(F)cc1)C2)N1CCCCC1 (stereo unspecified)

Source: BindingDB's records for doi:10.1016/j.bmc.2019.03.030 (Northwestern University, 2019)
